pIC50: −log10 of the molar value. The source made the active and inactive calls. The calls are words filed in the database; no cut-off is given here.
Experiments:
[1] = Photocytotoxicity against […] cells assessed as reduction in cell viability for 30 mins followed by irradiation with LED light after 30 mins by MTTassay; type: cell-based; conditions: nih3t3, 0.5 h
Procedure, shortened: (§1)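 Cells incubated with varying R1 concentrations, then irradiated 30 min with 595 nm LED (20 mW/cm2); viability by MTT assay; IC50 from curves.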

SH-SY5Y [2] = test: Photocytotoxicity against human SH-SY5Y cells assessed as reduction in cell viability for 30 mins followed by irradiation with LED light after 30 mins by MTTassay; type: functional, cell-based; conditions: light or radiation study, 0.5 h; procedure, shortened: as §1
SH-SY5Y [3] = test: Induction of apoptosis in human SH-SY5Y cells assessed as apoptotic cells incubated in dark for 4 hrs at 2.5 uM by Annexin V-FITC/PI staining based confocal microscopy; type: functional, cell-based
Procedure, shortened: (§2)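 SH-SY5Y cells incubated with R1 (2.5 μM), kept dark or irradiated 4 h with 595 nm LED (20 mW/cm2), then stained with annexin V-FITC (green, early apoptosis) and propidium iodide (red, late apoptotic/necrotic); confocal imaging.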

[4] = Induction of singlet oxygen generation using PBS buffer assessed as decrease in absorbance of ADMDA at 380 nm irradiated with 595 nm LED; type: functional
Procedure, shortened: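 R1 (10 μM) pretreated with MAO-A or MAO-B (20 μg/mL) in PBS pH 7.4, 1% DMSO, with water-soluble anthracene trap ADMDA; kept dark 2 min, then irradiated with 595 nm LED (20 mW/cm2); ADMDA absorbance at 380 nm followed.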

SH-SY5Y [5] = test: Photocytotoxicity against human SH-SY5Y cells assessed as reduction in cell viability irradiated with 595 nm LED for 4 hrs measured after 24 hrs by MTT assay; type: functional, cell-based; conditions: light or radiation study
Procedure, shortened: (§3)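 Cells incubated with varying R1 concentrations, then irradiated 4 h with 595 nm LED (20 mW/cm2); viability read by MTT assay; IC50 from concentration–viability curves.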

SH-SY5Y [6] = test: Induction of apoptosis in human SH-SY5Y cells assessed as late apoptotic cells level irradiated with 595 nm LED for 4 hrs at 2.5 uM by Annexin V-FITC/PI staining based confocal microscopy; type: functional, cell-based; procedure, shortened: as §2
SH-SY5Y [7] = test: Induction of ROS production in human SH-SY5Y cells assessed as green emission irradiation with LED light for 30 mins measured after 3 hrs incubation by DCFH-DA staining based fluorescence microscopy; type: functional, cell-based
Procedure, shortened: (§4)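 Cells loaded with R1 for 3 h and with DCFH2-DA ROS sensor, then irradiated 30 min with LED (20 mW/cm2); green emission from oxidized sensor imaged by fluorescence microscopy.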

[8] = biological target: T1, Amine oxidase [flavin-containing] A (Homo sapiens, UniProt P21397); test: Prodrug activation assessed as MAO-A (unknown origin) mediated drug activation measuring increase in emission signal at 620 nm at 10 uM over 3 hrs by fluorescence spectroscopy
T1 sequence (P21397 whole entry): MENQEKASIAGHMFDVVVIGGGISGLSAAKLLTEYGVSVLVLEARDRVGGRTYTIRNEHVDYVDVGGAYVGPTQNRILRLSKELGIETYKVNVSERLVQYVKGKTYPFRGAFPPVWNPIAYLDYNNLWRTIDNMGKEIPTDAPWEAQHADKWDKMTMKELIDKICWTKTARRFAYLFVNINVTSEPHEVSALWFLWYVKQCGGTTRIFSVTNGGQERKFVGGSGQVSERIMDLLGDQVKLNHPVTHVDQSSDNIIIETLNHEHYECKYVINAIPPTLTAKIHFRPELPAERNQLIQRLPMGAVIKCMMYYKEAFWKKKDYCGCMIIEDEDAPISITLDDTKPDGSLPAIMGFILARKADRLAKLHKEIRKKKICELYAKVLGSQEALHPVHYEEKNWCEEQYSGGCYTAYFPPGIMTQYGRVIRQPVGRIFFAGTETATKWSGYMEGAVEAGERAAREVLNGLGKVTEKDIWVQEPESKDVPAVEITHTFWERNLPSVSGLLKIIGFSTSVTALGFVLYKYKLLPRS

SH-SY5Y [9] = test: Photocytotoxicity against human SH-SY5Y cells assessed as cell viability in dark at 2.5 uM measured after 24 hrs by MTT assay; type: functional, cell-based
Procedure, shortened: (§5)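 Cells incubated with varying R1 concentrations and kept in the dark in parallel with irradiated plates; viability by MTT assay.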

[10] = Photocytotoxicity against […] cells assessed as cell viability in dark at 2.5 uM measured after 24 hrs by MTT assay; type: cell-based; conditions: nih3t3, 24 h; procedure, shortened: as §5
NIH3T3 = test: Induction of ROS production in […] cells irradiation with LED light for 30 mins measured after 3 hrs by DCFH-DA staining based fluorescence microscopy; type: functional, cell-based; procedure, shortened: as §4
SH-SY5Y [11] = test: Induction of ROS production in human SH-SY5Y cells irradiation with LED light for 30 mins measured after 3 hrs by DCFH-DA staining based fluorescence microscopy in presence of clorgyline; type: functional, cell-based
Procedure, shortened: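 SH-SY5Y cells pretreated 30 min with clorgyline (0.1 μM), then incubated 3 h with R1 plus DCFH2-DA sensor and irradiated 30 min with LED (20 mW/cm2); green fluorescence imaged.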

SH-SY5Y [12] = test: Induction of ROS production in human SH-SY5Y cells in dark measured 3 hrs by DCFH2-DA fluorescence assay relative to control
[13] = Photocytotoxicity against […] cells assessed as reduction in cell viability irradiated with 595 nm LED for 4 hrs measured after 24 hrs by MTT assay; type: cell-based; conditions: NIH3T3, light or radiation study; procedure, shortened: as §3
SH-SY5Y [14] = test: Photocytotoxicity against human SH-SY5Y cells assessed as cell viability at 2.5 uM irradiated with 595 nm LED for 4 hrs measured after 24 hrs by MTT assay; type: functional; conditions: light or radiation study, read-out: Activity; procedure, shortened: as §3
SH-SY5Y [15] = test: Induction of ROS production in human SH-SY5Y cells assessed as green emission irradiation with LED light after 30 mins in presence of NaN3 measured after 3 hrs incubation by DCFH-DA staining based fluorescence microscopy; type: functional, cell-based
Procedure, shortened: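 SH-SY5Y cells pretreated with NaN3 as 1O2 quencher, then incubated with R1 and DCFH2-DA and irradiated with LED (20 mW/cm2); sensor green emission imaged by fluorescence microscopy.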

SH-SY5Y [16] = test: Induction of apoptosis in human SH-SY5Y cells assessed as early apoptotic cells level irradiated with 595 nm LED for 4 hrs at 2.5 uM by Annexin V-FITC/PI staining based confocal microscopy; type: functional, cell-based; procedure, shortened: as §2
SH-SY5Y [17] = test: Induction of apoptosis in human SH-SY5Y cells assessed as necrotic cells level irradiated with 595 nm LED for 4 hrs at 2.5 uM by Annexin V-FITC/PI staining based confocal microscopy; type: functional, cell-based; procedure, shortened: as §2
[18] = biological target: T1, Amine oxidase [flavin-containing] A; test: Prodrug activation assessed as MAO-A (unknown origin) mediated drug activation by measuring red shift of absorption maxima at 588/595 nm at 10 uM for 3 hrs by absorption spectroscopy
[19] = Photostability in pH 7.4 PBS buffer at 408/500 nm irradiated with 595 nm LED for 4 hrs; type: physicochemical; conditions: pH 7.4, 4 h
[20] = Photocytotoxicity against […] cells assessed as cell viability at 2.5 uM irradiated with 595 nm LED for 4 hrs measured after 24 hrs by MTT assay; type: cell-based, NIH3T3; conditions: read-out: Activity; procedure, shortened: as §3
MCF7 = test: Photocytotoxicity against human MCF-7 cells assessed as reduction in cell viability irradiated with 595 nm LED for 4 hrs measured after 24 hrs by MTT assay; type: functional, cell-based; conditions: MCF7, light or radiation study; procedure, shortened: as §3
[21] = biological target: T2, Amine oxidase [flavin-containing] B (Homo sapiens, UniProt P27338); test: Prodrug activation assessed as MAO-B (unknown origin) mediated drug activation measured increase in emission signal at 620 nm at 10 uM over 3 hrs by fluorescence spectroscopy
T2 sequence (P27338 whole entry): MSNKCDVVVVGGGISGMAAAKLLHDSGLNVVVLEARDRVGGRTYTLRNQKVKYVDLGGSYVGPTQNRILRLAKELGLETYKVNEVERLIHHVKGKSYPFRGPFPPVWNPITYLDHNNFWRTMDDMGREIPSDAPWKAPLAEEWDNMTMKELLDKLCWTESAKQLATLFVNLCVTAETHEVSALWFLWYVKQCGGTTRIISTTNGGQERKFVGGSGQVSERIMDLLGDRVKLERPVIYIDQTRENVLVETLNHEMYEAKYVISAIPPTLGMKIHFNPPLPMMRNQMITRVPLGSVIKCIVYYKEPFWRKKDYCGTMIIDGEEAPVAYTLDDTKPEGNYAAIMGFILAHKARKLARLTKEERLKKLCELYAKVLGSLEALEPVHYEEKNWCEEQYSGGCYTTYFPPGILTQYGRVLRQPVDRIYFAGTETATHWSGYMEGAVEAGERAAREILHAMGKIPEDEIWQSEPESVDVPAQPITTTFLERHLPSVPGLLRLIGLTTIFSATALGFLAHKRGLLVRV

## NCCCOc1ccc2nc3ccc(=O)cc-3oc2c1I
[1]
  Activity: Non-Toxic
SH-SY5Y [2]
  pIC50: 5.72
SH-SY5Y [3]
  Activity: inactive
[4]
  Activity: inactive
SH-SY5Y [5]
  pIC50: 6.38
SH-SY5Y [6]
  Activity: Active
SH-SY5Y [7]
  Activity: Active
[8]
  Activity: Not Active
SH-SY5Y [9]
  Activity: inactive
[10]
  Activity: Non-Toxic
NIH3T3
  Activity: inactive
SH-SY5Y [11]
  Activity: inactive
SH-SY5Y [12]
  Activity: inactive
[13]
  pIC50: 5.19
SH-SY5Y [14]
  viability at 2.5 µM: 3%
SH-SY5Y [15]
  Activity: inactive
SH-SY5Y [16]
  Activity: Active
SH-SY5Y [17]
  Activity: Active
[18]
  Activity: Active
[19]
  Stabilty: Stable
[20]
  viability at 24 h, 2.5 µM: 70%
MCF7
  pIC50: 5.40
[21]
  Activity: Not Active
